Experimental data from ChEMBL document CHEMBL1128227, “Cosalane analogues with enhanced potencies as inhibitors of HIV-1 protease and integrase” (J Med Chem, 1995).
Converted amounts (≈) assume the structure as drawn.

Key:
CCRF-CEM = test: Cytotoxical effect against CEM cell lines was determined by reduction of cellular viability; assay type: functional; conditions: Homo sapiens
Method in brief: (§1)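 Compounds tested as ammonium salts. Cytotoxicity in CEM-SS, MT-4 or PBL cultures taken from the reduction in cellular viability. Values are means of at least two separate experiments.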

HEL [1] = test: Antiviral activity was determined against (Herpes simplex virus -2) by concentration required to reduce virus induced cytopathogenicity by 50%.; assay type: functional, cell-based; conditions: Homo sapiens
HEL [2] = test: Antiviral activity was determined against Herpes simplex virus -1 TK- in HEL cells by measuring concentration required to reduce virus induced cytopathogenicity by 50%.; assay type: functional, cell-based; conditions: Homo sapiens
HEL [3] = test: Antiviral activity was determined against Herpes simplex virus -1 TK-/TK+ in HEL cells by measuring concentration required to reduce virus induced cytopathogenicity by 50%.; assay type: functional, cell-based; conditions: Homo sapiens
HEL [4] = test: Antiviral activity was determined against Herpes simplex virus -1 in HEL cells by measuring concentration required to reduce virus induced cytopathogenicity by 50%.; assay type: functional, cell-based; conditions: Homo sapiens
HEL [5] = test: Antiviral activity was determined against Human cytomegalovirus (strain Davis) in HEL cells by measuring concentration required to reduce virus induced cytopathogenicity by 50%.; assay type: functional, cell-based
HEL [6] = test: Antiviral activity was determined against Vaccinia virus in HEL cells by measuring concentration required to reduce virus induced cytopathogenicity by 50%.; assay type: functional, cell-based; conditions: Homo sapiens
HEL [7] = test: Antiviral activity was determined against Vesicular stomatitis virus in HEL cells by measuring concentration required to reduce virus induced cytopathogenicity by 50%.; assay type: functional, cell-based; conditions: Homo sapiens
HEL [8] = test: Antiviral activity against HEL cells by measuring minimum cytotoxic concentration that causes a microscopically detectable alteration of normal cell morphology after 2 day of treatment.; assay type: functional; conditions: Homo sapiens, 48 h
HeLa [9] = test: Antiviral activity was determined against Respiratory syncytial virus(strain Long) in HeLa cells by measuring concentration required to reduce virus induced cytopathogenicity by 50%.; assay type: functional, cell-based; conditions: Homo sapiens
Method in brief: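 RSV cytopathicity in HeLa cells. Compound added immediately after virus infection and left in the culture. Virus-induced cytopathogenicity scored at day 5 post-infection. IC50 in μg/mL.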

[10] = target: Human immunodeficiency virus type 1 integrase (Human immunodeficiency virus 1, UniProt Q7ZJM1); test: Inhibition of HIV -1 Integrase
Method in brief: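 Purified HIV-1 integrase. 3'-processing and strand-transfer (integration) activities were measured with synthetic double-stranded oligonucleotides mimicking viral DNA ends. Compounds tested as ammonium salts. Values are means of at least two experiments.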

HeLa [11] = test: Antiviral activity against HeLa cells by measuring minimum cytotoxic concentration that causes a microscopically detectable alteration of normal cell morphology after 2 day of treatment.; assay type: functional; conditions: Homo sapiens, 48 h
MOLT-4 [12] = test: Giant cell formation between HIV-1 (HTLV-IIIB) infected HUT-78 cells and uninfected MOLT-4(clone-8)cells; assay type: functional, cell-based; conditions: Homo sapiens
Method in brief: (§2)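 Syncytium assay: HUT-78 cells persistently infected with HIV-1 (HTLV-IIIB) or HIV-2 (LAV-2ROD) were co-cultured with uninfected MOLT-4 (clone 8) cells, and giant-cell formation was scored. Compounds tested as ammonium salts. Values are means of at least two experiments.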

MOLT-4 [13] = test: Giant cell formation between HIV-2 (LAV-2 rod) infected HUT-78 cells and uninfected MOLT-4(clone-8)cells; assay type: functional, cell-based; conditions: Homo sapiens; method in brief: as §2
MT4 [14] = test: Cytotoxical effect against MT-4 cell lines was determined by reduction of cellular viability; assay type: functional; conditions: Homo sapiens; method in brief: as §1
MT4 [15] = test: Viral cytopathicity against HIV -2 (LAV-2 rod)strain determined in MT-4 cells; assay type: functional, cell-based; conditions: Homo sapiens
MT4 [16] = test: Viral cytopathicity against HIV -I (HTLV-IIIb) strain determined in MT-4 cells; assay type: functional, cell-based; conditions: Homo sapiens
MDCK [17] = test: Antiviral activity against MDCK cells by measuring minimum cytotoxic concentration that causes a microscopically detectable alteration of normal cell morphology after 2 day of treatment.; assay type: functional; conditions: Canis lupus familiaris, 48 h
MDCK [18] = test: Antiviral activity was determined against Influenza virus A(strain Ishikawa) in MDCK cells by measuring concentration required to reduce virus induced cytopathogenicity by 50%.; assay type: functional, cell-based; conditions: Canis lupus familiaris
Method in brief: (§3)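 Tested in MDCK cells, with compound applied right after infection and left on. Cytopathic effect of influenza A (Ishikawa) or B (Singapore) was read at day 5 pi. IC50 is the concentration halving cytopathogenicity, in µg/mL.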

MDCK [19] = test: Antiviral activity was determined against Influenza virus B(strain Singapore) MDCK cells by measuring concentration required to reduce virus induced cytopathogenicity by 50%.; assay type: functional, cell-based; conditions: Canis lupus familiaris; method in brief: as §3
[20] = target: Human immunodeficiency virus type 1 protease (Human immunodeficiency virus 1, UniProt Q72874); test: Inhibition of HIV -1 protease
Method in brief: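 Purified HIV-1 protease with the peptide substrate Ala-Ser-Glu-Asn-Tyr-Pro-Ile-Val-Glu-amide. Cleavage quantified by reverse-phase HPLC. Compounds tested as ammonium salts. Values are means of at least two experiments.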

Homo sapiens [21] = species: Homo sapiens; test: Inhibition of p24 production in Peripheral blood lymphocytes; assay type: functional, organism-based
Method in brief: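 Phytohemagglutinin-stimulated peripheral blood lymphocytes infected with HIV-1 WUJO. Read-out is virion-associated p24 production. Compounds tested as ammonium salts. Values are means of at least two experiments.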

Vero [22] = test: Antiviral activity against Vero cells by measuring minimum cytotoxic concentration that causes a microscopically detectable alteration of normal cell morphology after 2 day of treatment.; assay type: functional; conditions: Chlorocebus sabaeus, 48 h
Vero [23] = test: Antiviral activity was determined against Junin virus in Vero cells by measuring concentration required to reduce virus induced cytopathogenicity by 50%.; assay type: functional, cell-based; conditions: Chlorocebus sabaeus
Vero [24] = test: Antiviral activity was determined against Tacaribe virus in Vero cells by measuring concentration required to reduce virus induced cytopathogenicity by 50%.; assay type: functional, cell-based; conditions: Chlorocebus sabaeus
Homo sapiens [25] = species: Homo sapiens; test: Cytotoxical effect against PBL cell lines was determined by reduction of cellular viability; assay type: functional; method in brief: as §1

Chain of Human immunodeficiency virus type 1 integrase (Q7ZJM1 whole entry): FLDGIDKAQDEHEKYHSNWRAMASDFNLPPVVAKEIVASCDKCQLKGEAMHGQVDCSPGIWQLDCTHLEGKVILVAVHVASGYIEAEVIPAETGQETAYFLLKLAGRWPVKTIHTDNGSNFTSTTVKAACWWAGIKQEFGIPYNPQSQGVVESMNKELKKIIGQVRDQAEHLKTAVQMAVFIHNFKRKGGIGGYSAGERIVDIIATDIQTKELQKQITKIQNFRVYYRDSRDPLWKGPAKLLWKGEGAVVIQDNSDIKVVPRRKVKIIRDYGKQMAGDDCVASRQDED

SMILES	CC50 (CCRF-CEM) [µM]	IC50 (HEL [1]) [µg/mL]	IC50 (HEL [2]) [µg/mL]	IC50 (HEL [3]) [µg/mL]	IC50 (HEL [4]) [µg/mL]	IC50 (HEL [5]) [µg/mL]	IC50 (HEL [6]) [µg/mL]	IC50 (HEL [7]) [µg/mL]	MCC (HEL [8]) [µg/mL]	IC50 (HeLa [9]) [µg/mL]	IC50 [10] [µM]	MCC (HeLa [11]) [µg/mL]	IC50 (MOLT-4 [12]) [µM]	IC50 (MOLT-4 [13]) [µM]	CC50 (MT4 [14]) [µM]	IC50 (MT4 [16]) [µM]	MCC (MDCK [17]) [µg/mL]	IC50 (MDCK [18]) [µg/mL]	IC50 (MDCK [19]) [µg/mL]	IC50 [20] [µM]	further results
CC(C)CCCC(C)[C@H]1CC[C@H]2[C@@H]3CCC4CC(=C(c5cc(Cl)c(O)c(C(=O)O)c5)c5cc(Cl)c(O)c(C(=O)O)c5)CC[C@]4(C)[C@H]3CC[C@]12C (some centres not stated)	> 200	12 (≈ 16.5 µM)	> 20	> 20	> 20	2.35 (≈ 3.24 µM)	> 20	> 20	> 50	20 (≈ 27.6 µM)	> 100	100	24	24	36.7	2.5	> 200	14 (≈ 19.3 µM)	> 200	0.35	IC50 (MT4 [15]): 6 µM; IC50 (Homo sapiens [21]): 59.3 µM; MCC (Vero [22]): 200 µg/mL; IC50 (Vero [23]): 16 µg/mL (≈ 22 µM); IC50 (Vero [24]): 20 µg/mL (≈ 27.6 µM); CC50 (Homo sapiens [25]): 78 µM
O=C(O)c1cc(C(=CCC23CC4CC(CC(C4)C2)C3)c2cc(Cl)c(O)c(C(=O)O)c2)cc(Cl)c1O	105	> 20	> 5	> 5	> 5	11 (≈ 21.3 µM)	> 5	> 5	50	4 (≈ 7.73 µM)	7	20	> 40	> 40	> 40	> 40	4	> 4	> 4	0.37	IC50 (Homo sapiens [21]): 148 µM; MCC (Vero [22]): 50 µg/mL; IC50 (Vero [23]): > 20 µg/mL; IC50 (Vero [24]): > 20 µg/mL; CC50 (Homo sapiens [25]): 185 µM
CC(CCC=C(c1cc(Cl)c(O)c(C(=O)O)c1)c1cc(Cl)c(O)c(C(=O)O)c1)[C@H]1CC[C@H]2[C@@H]3CC[C@@H]4CC(F)(F)CC[C@]4(C)[C@H]3CC[C@]12C (some centres not stated)	38.5	> 20	> 20	> 20	20 (≈ 27.8 µM)	11 (≈ 15.3 µM)	20 (≈ 27.8 µM)	> 20	50	4 (≈ 5.56 µM)	2.2	20	8	24	34	27.7	12	> 12	> 12	0.39	IC50 (MT4 [15]): 3.5 µM; IC50 (Homo sapiens [21]): 24 µM; MCC (Vero [22]): 20 µg/mL; IC50 (Vero [23]): > 5 µg/mL; IC50 (Vero [24]): > 5 µg/mL; CC50 (Homo sapiens [25]): 69.5 µM
